Laboratory results as given in ChEMBL document CHEMBL3616436, “Synthesis, cytotoxicity and antimicrobial activity of thiourea derivatives incorporating 3-(trifluoromethyl)phenyl moiety” (Eur J Med Chem, 2015).
Values after ≈ are worked out from the molar mass of the structure shown.

How the values were obtained:
[1] = Cytotoxicity against African green monkey Vero 76 cells assessed as cell viability after 48 to 96 hrs by crystal violet staining; assay type: cell-based; settings: chlorocebus sabaeus
[2] = test system: Mycobacterium tuberculosis; assay: Antimycobacterial activity against Mycobacterium tuberculosis H37Rv ATCC 25618; assay type: functional
In short: (§1)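 Classical test-tube successive-dilution method in Youmans' modification of Proskauer and Beck liquid medium with 10% bovine serum. Inoculum came from 14-day cultures. DMSO stock was 10 mg/mL, diluted geometrically in medium. Tubes were incubated at 37 °C. Concentrations tested were 3.1, 6.2, 12.5, 25, 50 and 100 µg/ml. MIC is the minimum concentration inhibiting growth relative to compound-free tubes.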

[3] = test system: Mycobacterium tuberculosis; assay: Antimycobacterial activity against drug-sensitive Mycobacterium tuberculosis Spec. 192; assay type: functional; in short: as §1
[4] = Cytotoxicity against human MT4 cells; assay type: cell-based
[5] = Cytotoxicity against bovine MDBK cells assessed as cell viability after 48 to 96 hrs by MTT assay; assay type: cell-based, Bos taurus; settings: cattle
[6] = Cytotoxicity against BHK cells assessed as cell viability after 48 to 96 hrs by MTT assay; assay type: cell-based, Mesocricetus auratus; settings: hamster
[7] = Antiviral activity against Bovine viral diarrhea virus 1-NADL ATCC VR-534 infected in MDBK cells assessed as protection against virus-induced cytopathogenicity after 3 to 4 days by MTT assay; assay type: functional, cell-based; settings: Bovine viral diarrhea virus isolates and strains, ATCC VR-534, MDBK
In short: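 Cells seeded in 96-well plates (BHK 5x10^4, MDBK 3x10^4 cells/well), grown overnight to confluence, infected at m.o.i. 0.01 (BHK for Reo-1, MDBK for BVDV); serial compound dilutions in maintenance medium with 0.5% inactivated FBS added after 1 h; viability by MTT after 3–4 days at 37°C; EC50 for 50% protection by linear regression.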

[8] = test system: Yellow fever virus; assay: Antiviral activity against Yellow fever virus 17D infected in BHK cells assessed as protection against virus-induced cytopathogenicity after 3 to 4 days by MTT assay; assay type: functional, cell-based

SMILES | CC50 [1] [µM] | CC50 [4] [µM] | CC50 [5] [µM] | CC50 [6] [µM] | other results
COc1c(C)c2c(c(O)c1C/C=C(\C)CCC(=O)O)C(=O)OC2 [MYCOPHENOLIC ACID] | > 100 | – | – | – | –
NNC(=O)c1ccncc1 [ISONIAZID] | – | – | – | – | MIC [2]: 6.25 µg/mL (≈ 45.6 µM); MIC [3]: 12.5 µg/mL (≈ 91.1 µM)
O=c1cnn([C@@H]2O[C@H](CO)[C@@H](O)[C@H]2O)c(=O)[nH]1 [6-AZAURIDINE] | 12 | – | – | – | –
O=C1Nc2ccc(Cl)cc2[C@@](C#CC2CC2)(C(F)(F)F)O1 [EFAVIRENZ] | – | 40 | – | – | –
FC(F)(F)c1cccc(NC(=S)Nc2ccc(Cl)c(Cl)c2)c1 | 16 | 9 | 10 | 9.5 | –
C[C@@]1(O)[C@H](O)[C@@H](CO)O[C@H]1n1cnc2c(=O)[nH]c(N)nc21 [2'-B-METHYL-GUANOSINE] | – | – | > 10 | > 100 | EC50 [7]: 1.1 µM; EC50 [8]: 1.9 µM
